Measurements from ChEMBL document CHEMBL1133692, “Modeling of the inhibition of retroviral integrases by styrylquinoline derivatives” (J Med Chem, 2000).

Target: Gag-Pol polyprotein (Rous sarcoma virus (strain Prague C) (RSV-PrC), UniProt P03354)
Assay: Inhibition of rous sarcoma virus (RSV) Integrase.
Outline: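 His-tagged RSV integrase catalytic core expressed in E. coli BL21(DE3) (IPTG 1 mM, 3 h, 37 °C) and purified on Ni-NTA. Disintegration assay used 0.5 pmol 5′-32P-labeled annealed DRSV oligonucleotide with 2 pmol core in Tris buffer pH 7.2 for 1 h at 37 °C. Products were resolved on a 15% denaturing polyacrylamide gel and quantified by phosphorimager. IC50 is the concentration halving activity.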

Chain of Gag-Pol polyprotein (P03354 1281-1567 limits assumed): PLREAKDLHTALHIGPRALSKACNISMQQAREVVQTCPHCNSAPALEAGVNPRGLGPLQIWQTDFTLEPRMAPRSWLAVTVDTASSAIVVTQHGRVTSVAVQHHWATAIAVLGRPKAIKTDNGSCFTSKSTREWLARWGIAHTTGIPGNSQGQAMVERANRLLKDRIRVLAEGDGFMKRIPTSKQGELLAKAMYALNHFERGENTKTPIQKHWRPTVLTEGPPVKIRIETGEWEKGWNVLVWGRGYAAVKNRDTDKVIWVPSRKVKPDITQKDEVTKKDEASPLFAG

CC(=O)Oc1cccc2ccc(/C=C/c3ccccc3)nc12 and Oc1cccc2ccc(/C=C/c3ccccc3)nc12 cannot be ordered by IC50: > 100 µM for the first, > 100 µM for the second.

Compared with O=C(O)c1ccc2ccc(/C=C/c3ccc(O)cc3O)nc2c1O, O=C(O)c1ccc2ccc(/C=C/c3ccc(O)c(O)c3)nc2c1O is 17-fold lower in IC50: 38.3 µM for the first, 2.3 µM for the second. The second is the more potent here.

Going from O=C(O)c1ccc2ccc(/C=C/c3cc(O)c(O)c(O)c3)nc2c1O to O=C(O)c1cc(/C=C/c2ccc3ccc(C(=O)O)c(O)c3n2)ccc1O, the IC50 rises from 2.1 µM to 7.4 µM (3.5-fold).

First: O=C(O)c1ccc2ccc(/C=C/c3ccccc3)nc2c1O
Second: O=C(O)c1ccc2ccc(/C=C/c3ccc(O)cc3)nc2c1O
The IC50 of the first is 2-fold lower: 10.3 µM for the first, 20.9 µM for the second.

First: Cc1ccc2cccc(OC(=O)/C=C/c3ccc(O)c(O)c3)c2n1
Second: Oc1ccc(/C=C/c2ccc3cccc(O)c3n2)cc1O
The IC50 of the first is higher: > 100 µM for the first, 65.1 µM for the second. The second is the more potent here.

Nc1cccc2ccc(/C=C/c3ccc(O)c(O)c3)nc12 and O=[N+]([O-])c1cccc2ccc(/C=C/c3ccc(O)c(O)c3)nc12 cannot be ordered by IC50: > 100 µM for the first, > 100 µM for the second.

Compared with CC(=O)Oc1ccc(/C=C/c2ccc3cccc(OC(C)=O)c3n2)cc1OC(C)=O, N#Cc1ccc2ccc(/C=C/c3ccc(O)c(O)c3)nc2c1O is lower in IC50: > 100 µM for the first, 38 µM for the second. The second is the more potent here.

Target: Human immunodeficiency virus type 1 integrase (Human immunodeficiency virus 1, UniProt Q7ZJM1)
Sequence (Q7ZJM1 whole entry): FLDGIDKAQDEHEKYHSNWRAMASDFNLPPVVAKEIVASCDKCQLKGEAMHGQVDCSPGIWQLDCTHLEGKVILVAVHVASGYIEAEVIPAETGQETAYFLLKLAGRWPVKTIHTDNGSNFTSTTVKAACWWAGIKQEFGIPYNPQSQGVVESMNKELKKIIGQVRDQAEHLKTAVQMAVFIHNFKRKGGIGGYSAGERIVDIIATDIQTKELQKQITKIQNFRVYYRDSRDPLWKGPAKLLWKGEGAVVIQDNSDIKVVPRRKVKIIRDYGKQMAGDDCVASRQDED
Assay: Inhibition of human immunodeficiency virus-1 (HIV-1) integrase.
Outline: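 Disintegration assay with His-tagged HIV-1 integrase catalytic core, expressed in E. coli BL21(DE3) and Ni-NTA purified. Substrate was 0.5 pmol of 5′-32P-labelled, self-annealed DHIV oligonucleotide, reacted with 2 pmol core in Tris buffer pH 7.2 for 1 h at 37 °C. Products were resolved on 15% denaturing polyacrylamide gel and quantified by phosphorimaging. IC50 is the drug concentration halving enzyme activity.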

In the case of O=C(O)c1ccc2ccc(/C=C/c3ccc(O)cc3O)nc2c1O, the IC50 is reported as 2.5 µM.
